≈ marks a conversion by molar mass, not a printed value.
Tests used:
Type in all cases: functional
[1] = tested on: Bacillus subtilis; test: Antimicrobial activity against Bacillus subtilis after 24 hrs by agar dilution technique
Method in brief: (§1)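 Suspensions of E. coli, B. subtilis and Staphylococcus aureus were prepared at about 10⁵–10⁶ CFU/well, and test compounds were applied to the wells over a concentration range. MIC was taken as the lowest concentration with no apparent growth, disregarding a single colony or a faint haze from the inoculum.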

[2] = tested on: Escherichia coli; test: Antimicrobial activity against Escherichia coli after 24 hrs by agar dilution technique; method in brief: as §1
[3] = tested on: Staphylococcus aureus; test: Antimicrobial activity against Staphylococcus aureus after 24 hrs by agar dilution technique; method in brief: as §1
[4] = Antioxidant activity assessed as superoxide radical scavenging activity measured as formazone formation by spectrophotometry relative to control; design: concentration or dose not given beside the values
Method in brief: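 NADH–NBT–PMS superoxide-generating mixture in 0.1 M phosphate buffer, pH 7.4, with reagents made up in buffer. Sample was added from a 1 mM DMSO solution. The reaction ran at room temperature, and superoxide formation was followed as blue formazan absorbance at 560 nm. Lower absorbance was read as higher scavenging.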

Q: For `Cc1c2c(nn1CC(=O)N/N=C/c1ccccn1)-c1ccccc1S(=O)(=O)N2C`, which MIC [1] is on record?
A: 88 µg/mL (≈ 214 µM)

Q: And the MIC [2]?
A: 28 µg/mL (≈ 68.2 µM)

Q: What about the MIC [3] of the same compound?
A: > 200 µg/mL

Q: And the Activity [4]?
A: 24%

Q: Which results are given for `COc1ccc(/C=N/NC(=O)Cn2nc3c(c2C)N(C)S(=O)(=O)c2ccccc2-3)c(OC)c1`?
A: MIC [1]: > 200 µg/mL; MIC [2]: 17 µg/mL (≈ 36.2 µM); MIC [3]: > 200 µg/mL; Activity [4]: 53.1%

Q: For `Cc1c2c(nn1CC(=O)N/N=C/c1ccsc1)-c1ccccc1S(=O)(=O)N2C`, which MIC [1] is on record?
A: 82 µg/mL (≈ 197 µM)

Q: And the MIC [2]?
A: 24 µg/mL (≈ 57.8 µM)

Q: What about the MIC [3] of the same compound?
A: 61 µg/mL (≈ 147 µM)

Q: What about the Activity [4] of the same compound?
A: 16.5%

Q: With `Cc1c2c(nn1CC(=O)N/N=C/c1ccc([N+](=O)[O-])cc1)-c1ccccc1S(=O)(=O)N2C` as the compound, how does the MIC [1] read?
A: > 200 µg/mL

Q: And the MIC [2]?
A: > 200 µg/mL

Q: What about the MIC [3] of the same compound?
A: > 200 µg/mL

Q: What about the Activity [4] of the same compound?
A: 23.7%

Q: With `Cc1c2c(nn1CC(=O)N/N=C/c1ccccc1)-c1ccccc1S(=O)(=O)N2C` as the compound, how does the MIC [1] read?
A: > 200 µg/mL

Q: And the MIC [2]?
A: 69 µg/mL (≈ 169 µM)

Q: And the MIC [3]?
A: > 200 µg/mL

Q: And the Activity [4]?
A: 33.9%

Q: For `Cc1c2c(nn1CC(=O)N/N=C/c1ccccc1[N+](=O)[O-])-c1ccccc1S(=O)(=O)N2C`, which MIC [1] is on record?
A: > 200 µg/mL

Q: And the MIC [2]?
A: > 200 µg/mL

Q: What about the MIC [3] of the same compound?
A: > 200 µg/mL

Q: What about the Activity [4] of the same compound?
A: 28.8%

Q: With `Cc1c2c(nn1CC(=O)N/N=C/c1ccccc1Cl)-c1ccccc1S(=O)(=O)N2C` as the compound, how does the MIC [1] read?
A: > 200 µg/mL

Q: What about the MIC [2] of the same compound?
A: > 200 µg/mL

Q: And the MIC [3]?
A: > 200 µg/mL

Q: And the Activity [4]?
A: 44.2%

Q: For `Cc1c2c(nn1CC(=O)N/N=C/c1cccnc1)-c1ccccc1S(=O)(=O)N2C`, which MIC [1] is on record?
A: 95 µg/mL (≈ 231 µM)

Q: What about the MIC [2] of the same compound?
A: 27 µg/mL (≈ 65.8 µM)

Q: What about the MIC [3] of the same compound?
A: > 200 µg/mL

Q: What about the Activity [4] of the same compound?
A: 25.1%

Q: What does the source list for `CCOc1cc(/C=N/NC(=O)Cn2nc3c(c2C)N(C)S(=O)(=O)c2ccccc2-3)ccc1O`?
A: MIC [1]: 47 µg/mL (≈ 100 µM); MIC [2]: 11 µg/mL (≈ 23.4 µM); MIC [3]: > 200 µg/mL; Activity [4]: 71.1%

Q: For `Cc1c2c(nn1CC(=O)N/N=C/c1ccc(F)cc1)-c1ccccc1S(=O)(=O)N2C`, which MIC [1] is on record?
A: > 200 µg/mL

Q: And the MIC [2]?
A: > 200 µg/mL

Q: What about the MIC [3] of the same compound?
A: > 200 µg/mL

Q: What about the Activity [4] of the same compound?
A: 17.4%

Q: What does the source list for `Cc1c2c(nn1CC(=O)N/N=C/c1ccc(Cl)c(Cl)c1)-c1ccccc1S(=O)(=O)N2C`?
A: MIC [1]: > 200 µg/mL; MIC [2]: > 200 µg/mL; MIC [3]: > 200 µg/mL; Activity [4]: 51.5%

Q: Which results are given for `Cc1c2c(nn1CC(=O)N/N=C/c1ccc(Cl)cc1Cl)-c1ccccc1S(=O)(=O)N2C`?
A: MIC [1]: > 200 µg/mL; MIC [2]: > 200 µg/mL; MIC [3]: > 200 µg/mL; Activity [4]: 48.7%

Q: For `Cc1c2c(nn1CC(=O)N/N=C/c1cccs1)-c1ccccc1S(=O)(=O)N2C`, which MIC [1] is on record?
A: 77 µg/mL (≈ 185 µM)

Q: What about the MIC [2] of the same compound?
A: 23 µg/mL (≈ 55.4 µM)

Q: And the MIC [3]?
A: 55 µg/mL (≈ 132 µM)

Q: And the Activity [4]?
A: 14.6%

Q: With `CN(C)[C@@H]1C(O)=C(C(N)=O)C(=O)[C@@]2(O)C(O)=C3C(=O)c4c(O)cccc4[C@@](C)(O)[C@H]3C[C@@H]12` [TETRACYCLINE] as the compound, how does the MIC [1] read?
A: 0.35 µg/mL (≈ 0.788 µM)

Q: And the MIC [2]?
A: 0.25 µg/mL (≈ 0.563 µM)

Q: What about the MIC [3] of the same compound?
A: 0.78 µg/mL (≈ 1.76 µM)

Q: Which results are given for `COc1cccc(/C=N/NC(=O)Cn2nc3c(c2C)N(C)S(=O)(=O)c2ccccc2-3)c1`?
A: MIC [1]: 69 µg/mL (≈ 157 µM); MIC [2]: 23 µg/mL (≈ 52.3 µM); MIC [3]: > 200 µg/mL; Activity [4]: 44.9%

Q: For `CCCOC(=O)c1cc(O)c(O)c(O)c1`, which Activity [4] is on record?
A: 91.3%

Q: What does the source list for `Cc1c2c(nn1CC(=O)N/N=C/c1ccc(O)cc1O)-c1ccccc1S(=O)(=O)N2C`?
A: MIC [1]: 39 µg/mL (≈ 88.3 µM); MIC [2]: 5 µg/mL (≈ 11.3 µM); MIC [3]: > 200 µg/mL; Activity [4]: 98.3%

Q: Which results are given for `Cc1c2c(nn1CC(=O)N/N=C/c1ccc(Cl)cc1)-c1ccccc1S(=O)(=O)N2C`?
A: MIC [1]: > 200 µg/mL; MIC [2]: > 200 µg/mL; MIC [3]: > 200 µg/mL; Activity [4]: 23.3%

Q: Which results are given for `Cc1c2c(nn1CC(=O)N/N=C/c1cccc([N+](=O)[O-])c1)-c1ccccc1S(=O)(=O)N2C`?
A: MIC [1]: > 200 µg/mL; MIC [2]: > 200 µg/mL; MIC [3]: > 200 µg/mL; Activity [4]: 52.2%
